Test results reported in the EternaBench riboswitch data.

Tested on: MS2 coat protein
Test: apparent Kd, MS2 coat protein; higher = weaker binding; RNA-MaP array
Procedure, shortened: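 Designs measured on fewer than 10 clusters were excluded from the data. The rest were RNAs transcribed from sequenced DNA templates on an Illumina sequencing chip and incubated at room temperature, with or without input ligand, with fluorescently labeled MS2 coat protein at 1.5 nM to 3 μM for 0.8–1.5 h at the lowest to 10–20 min at the highest concentrations. Apparent Kd is the median of the per-cluster binding-curve fits.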

[1] = designed as: OFF switch for flavin mononucleotide, no ligand
[2] = ligand present: flavin mononucleotide, designed as: OFF switch for flavin mononucleotide
[3] = designed as: ON switch for flavin mononucleotide, no ligand
[4] = ligand present: flavin mononucleotide, designed as: ON switch for flavin mononucleotide
[5] = designed as: OFF switch for tryptophan, no ligand
[6] = ligand present: tryptophan, designed as: OFF switch for tryptophan
[7] = designed as: OFF switch for theophylline, no ligand
[8] = ligand present: theophylline, designed as: OFF switch for theophylline

| Sequence | apparent Kd [1] [nM] | apparent Kd [2] [nM] | apparent Kd [3] [nM] | apparent Kd [4] [nM] | further results |
| --- | --- | --- | --- | --- | --- |
| GCUUUAUUAGGAUAUGUAACCGUUAACAUGAGGAUCACCCAUGUUGAUUCUCAAGAGACCACAGAAGGAAUAAAAG | 289 | 240 |  |  |  |
| GGAAAACACAAGAAGGCGUCGGACUGGGCGAGACGAGGAUAUUGUAGCUCUAAUCGUGGACAGACAUGAGGAUCACCCAUGUCG |  |  | 7.93 | 6.18 |  |
| GGAAUGUGAGGAUAUGUUAAGAAGGCGCGACGUUGGGAGACACAGAAGGCACAUGAGGAUCACCCAUGUUAUGA | 23.2 | 31.1 |  |  |  |
| GGACAAGAAGAGAAGGGCUUACCAAACCUCAACAUGAGGAUCACCCAUGUCAAAGUGGAAGCAUAGCAGGAUAUCUAACAGCGC | 8.09 | 7.72 |  |  |  |
| GGACGCCAUAUAGAGGAUAUUAAUGUCGACACAUGAGGAUCACCCAUGUCCCACUCGGGCGAACAUAAGAAGGCUAAUCAGACGUA |  |  | 14.5 | 10.5 |  |
| GGAGUUCUAGGAUAUAAUUCGUGGUACAUGAGGAUCACCCAUGUCGCUGAUGCAUCGCCUUUAGAAGGAGAGAUCU | 9.03 | 9.49 |  |  |  |
| GGAUCGCUCUACAUGAGGAUCACCCAUGUGACUGAGCUAGAUAGAAGGAGAUGGCGAAAUACUUUCUAGGAUAUAUUGUAGCUA | 8.05 | 8.08 |  |  |  |
| GGGACACAUGAGGAUCACCCAUGUUGAUGACUUUGAGGAUAUUAGCAAAUUCUGGUCCGCUAAGAAGGCAAGGAAG |  |  | 18.8 | 9.82 |  |
| GGGUUACACACAUGAGGAUCACCCAUGUUUGCGUGGGCGGGCAGAAGGAGAACCGGAUUACACUUCUAGGAUAUGCAGAUGAUC |  |  | 23.6 | 28.2 |  |
| GGUGAUUUCCGACGUUUACAUGAGGAUCACCCAUGUAGGUAGAAGGAUAUGUGUAAAAUUGAUAAACAGAAGGUCUUCCGAAUA | 12.2 | 49.3 |  |  |  |
| GGUGUUACGUCGGCCGCCACUAUACUACAUGAGGAUCACCCAUGUCAUCCCUUCAAUUGGUAGCCUAGGACCGGGACAGAAUUCG |  |  |  |  | apparent Kd [5]: 43.4 nM; apparent Kd [6]: 47.2 nM |
| GGUUCCUCAACGGCCGCCACUUACUGGAUUAGUGGACCUACUUGCAACAUGAGGAUCACCCAUGUAAGGACCGGGUUGCUCCCAA |  |  |  |  | apparent Kd [5]: 68.2 nM; apparent Kd [6]: 79.2 nM |
| GGUUUUUCUGUUAGGAUAUUUCAUGACAGGCGAUGAAAGAAGGAACAUGAGGAUCACCCAUGUGUUUGAGAUAA | 9.57 | 10.6 |  |  |  |
| GUAACGGAAGGAUAUACGCUUUAAUGGACAGGUUCGAUGGCACAUGAGGAUCACCCAUGUAGAAGGUCCCUAAA | 10.8 | 13.4 |  |  |  |
| GUAGAGUCAGGAUAUGUCAACUGCUCUGUAAAGCUUGGUCGACAGAAGGGACAUGAGGAUCACCCAUGUGAAGG | 34.1 | 56.5 |  |  |  |
| GUCAACACAGUAGGAUAUCCAAUGCGUAAGCUCGGAGAAGGACUUAACUAGCAGUUUGAUCGACAUGAGGAUCACCCAUGUAAU | 11.3 | 9.96 |  |  |  |
| GUCUGGAUGUAGGAUAUGUGUCCGUGCUAGGGUACAGAAGGACAGACAUGAGGAUCACCCAUGUGGAUCAACCG | 22.6 | 38.2 |  |  |  |
| GUCUGGUCAGGAUAUUCGAGGUGUAACAUGAGGAUCACCCAUGUUUCUUAGCUAGAGGCCGAAGAAGGGACGGGUA | 11.4 | 10.1 |  |  |  |
| GUGAACGUCAAAGGAUAUGUCGGAACUGCUAGAACAGAAGGUUGGGAAUCGGAUUGGUUGCACAUGAGGAUCACCCAUGUUGAG |  |  | 443 | 264 |  |
| GUGAUGCAGCAGAAGGGAUCGCUAAGGUUGUAAUCAGGAUAUGCAGUCGCUAGGGCGCCUCGACAUGAGGAUCACCCAUGUUUG | 52.7 | 61.7 |  |  |  |
| GUGCACAUGAGGAUCACCCAUGUCUGUGUAUUCCUGCUACCAGAGGAUAUGGCGUGCGUAGCUUACCAGAAGGCUGGUUGUAUC | 30 | 13.4 |  |  |  |

| Sequence | apparent Kd [1] [nM] | apparent Kd [2] [nM] | apparent Kd [3] [nM] | apparent Kd [4] [nM] | further results |
| --- | --- | --- | --- | --- | --- |
| GUGGGCUAGGAGAAGGACGAUCGAAGCCAUAUCGUAGGAUAUCCAUUAAGAUCCCGGACAUGAGGAUCACCCAUGUGGUGAUAG | 676 | 414 |  |  |  |
| GUGUGGCGCUCAGGAUAUAGAAGGUCGCUAGUUCUAGAAGGGAGCAACGAGGUACCACAUGAGGAUCACCCAUGUUUGGUUGAC | 15.4 | 13.3 |  |  |  |
| GUUCCCUCACAGAAGGAGUGUGUUAGUUGCACAUGAGGAUCACCCAUGUAAUAAACACGUGGCCACUAGGAUAUGUUAAACUGC |  |  | 12.9 | 10.8 |  |
| GUUUUGCGAAUAGGAUAUAGUAAUGAUUCAGGAAGCCUGAACAUGAGGAUCACCCAUGUGCCAUCCUAGAAGGAUUCGCACGUG |  |  | 359 | 186 |  |
| UAACAUUGCUAGAAGGGCGGUCAUCAGAUGGCCGCAGGAUAUAGACAUGAGGAUCACCCAUGUGAAGGGCAGGUUGUUCUAGUU |  |  | 18.1 | 22.5 |  |
| UAAUCCAACUCGUAAUGACAUGAGGAUCACCCAUGUGAGCGUGAGGAUAUUGUAAGCUAGGAGGUCAAGAAGGCACGCCAGGAG | 9.1 | 10 |  |  |  |
| UAGCAGUUCACAGGAUAUAGUUUGCGAUAAGUUUAUUUAUGAGAGACAUGAGGAUCACCCAUGUACUAGAAGGGUGAGAAAUAA |  |  | 461 | 130 |  |
| UAGCGAUCUCGUUAAAGGAUCCCAUUUGAUACCAGAGAACUUUGCCUCCCUUGGCAGCAAGUGACAUGAGGAUCACCCAUGUUGA |  |  |  |  | apparent Kd [7]: 16.2 nM; apparent Kd [8]: 23.9 nM |
| UAGUAGUAAGGAUAUGCGGCACCGACGCCUCCGAACCGCGGGCAGAAGGUACAUGAGGAUCACCCAUGUGGGUA | 169 | 116 |  |  |  |
| UAGUAUGGCACAGGAUAUACAAUUAAUAUGCGGGUAGAAGGGUGGUAUCGACAUGAGGAUCACCCAUGUUAGGAAGAAACACAC |  |  | 134 | 78.2 |  |
| UAUAAGGGUCAGAAGGCAGUGGCGCAGAAUGACUGAGGAUAUGAUAACCGGUAAUUUAACAUGAGGAUCACCCAUGUCUACAAC |  |  | 11.7 | 10.2 |  |
| UAUACUACUGAGGAUAUCCAAUCCCAGAAACAAGGAGAAGGCAGUACAUGAGGAUCACCCAUGUUCCUCGACAU | 43.1 | 127 |  |  |  |
| UAUUAGUUAGAGAAGGUCCUUAGGCCGCGUAAGGAAGGAUAUCUGCAUCACGGGCCUCUGGCAACAUGAGGAUCACCCAUGUGG | 96.8 | 156 |  |  |  |
| UCACUGUUAGGAUAUCUCAUAGCAGUAGGUCAGCUAUUUUGAGAGAAGGAACAUGAGGAUCACCCAUGUAAAUA | 19.6 | 84.7 |  |  |  |
| UCAUAGUCAGGAUAUUUAUUUGGCGGAGACUGCGGCCACCGAAAGAAGGGACAUGAGGAUCACCCAUGUAUCGG | 16.3 | 26.9 |  |  |  |
| UCAUUGAGAGUCAUCCAGCGUUAAUGGGAUACCAGAGUUCUUUUACUCCCUUGGCAGCCCGGAACAUGAGGAUCACCCAUGUCUG |  |  |  |  | apparent Kd [7]: 34.9 nM; apparent Kd [8]: 80.8 nM |
| UCCAUACGGUAGGAUAUAUGUACCCAGAAGGGCAUAGAAGGACCCACAUGAGGAUCACCCAUGUUCCUUUGGUG | 24.4 | 30.5 |  |  |  |
| UCCGCGGAGACGGCCGCCACUGAGUGAGAAGUCGUGCUCUAACUACAUGAGGAUCACCCAUGUCCCAGGACCGGGUCGAAGUGUU |  |  |  |  | apparent Kd (designed as: ON switch for tryptophan, no ligand): 214 nM; apparent Kd (ligand present: tryptophan, designed as: ON switch for tryptophan): 103 nM |
| UCCGGCGUUGACUAGGAUAUACGGAGGGUAACAUGAGGAUCACCCAUGUAAAGAACUAAAACAGCGUAGAAGGAGUCCAAAGCGAC |  |  | 28 | 19.1 |  |
| UCGCGUCUAGCUCAGGAUAUUGUGCCUGAUACAUGAGGAUCACCCAUGUCCUAAGUGCAAACCAACAAGAAGGGAGCUAAGCAUGU |  |  | 13.9 | 13.2 |  |
